This passage reports IC50 and Activity results from ChEMBL document CHEMBL1142288, “Synthesis and biological evaluation of pyrroloiminoquinone derivatives” (Bioorg Med Chem, 2008).

pIC50: −log10 of the molar value. Activity calls are given as the source filed them. No cut-off for these calls is given here.

The test system of test [1] is HL-60. Nature of the test: Antiproliferative activity against human HL60 cells after 72 hrs by trypan blue test. Format: functional, cell-based. The settings on record: HL-60, 72 h. An outline of the steps:
(§1)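 HeLa (Ham's F-12, 10% heat-inactivated FCS) or HL-60 (RPMI 1640, 15% heat-inactivated FCS), both with penicillin/streptomycin/amphotericin; 4 · 10⁴ cells/well seeded in duplicate, 72 h drug exposure. Viability by Trypan blue; IC50 = concentration giving 50% reduction in cell number versus untreated controls.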

In test [2] the test system is HeLa. Nature of the test: Antiproliferative activity against human HeLa cells after 72 hrs by trypan blue test. Format: functional, cell-based. An outline of the steps: as §1
Test [3] deals with HeLa. The test is described as follows: Induction of apoptosis in human HeLa cells assessed as DNA fragmentation at 100 uM after 24 hrs. The class given is functional, cell-based. The method in brief:
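HeLa cells (5 · 10⁵) incubated 24 h at 37 °C, medium replaced, test agent added; solvent-only controls. After 24 h, DNA extracted, dissolved in TE (10 mM Tris pH 8, 1 mM EDTA), run on 1% agarose, ethidium bromide-stained and imaged under UV; cisplatin as positive control.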

The subject of test [4] is NCI-H460. Nature of the test: Antiproliferative activity against human NCI-H460 cells after 72 hrs. The settings on record: NCI-H460, 72 h.
Test [5] is filed under the species Homo sapiens. Nature of the test: Inhibition of human recombinant topoisomerase 2 assessed as relaxation of supercoiled pBR322 plasmid DNA at 50 uM.
For test [6], the species on record is Homo sapiens. Nature of the test: Inhibition of human recombinant topoisomerase 2 assessed as relaxation of supercoiled pBR322 plasmid DNA at 10 to 50 uM.

A word on the pIC50: it is the IC50 on a negative log10 scale, so that one unit is a factor of ten. `Cn1cc2c3c1C(=O)C(NCCc1ccc(O)cc1)=CC3=NCC2` [MAKALUVAMINE K]: the pIC50 in test [1] is 5.16; in test [2], 5.31; in test [4] it was 4.97. The result in test [3] was Active.
In test [4], `COc1cc2c3c(cn(C)c3c1OC)CCN2` showed a pIC50 of under 4.22.
For the compound `Cn1cc2c3c1C(=O)C(NCc1ccccc1)=CC3=NCC2`, the pIC50 in test [4] is under 4.40.
The same measure, in the same setting: for `C[C@H](NC1=CC2=NCCc3cn(C)c(c32)C1=O)c1ccccc1` the value was 4.64.
In the case of `COc1cc(NS(C)(=O)=O)ccc1Nc1c2ccccc2nc2ccccc12` [AMSACRINE], the pIC50 in test [1] was 8.29; in test [2], 7.92.
On to `Cn1cc2c3c1C(=O)C1=C(C3=NCC2)C2(C=CC(=O)C=C2)CCN1`, for which the pIC50 is 5.51 in test [1], 5.26 in test [2] and 5.21 in test [4]. Also, the outcome in test [3] was Active.
`COC1=CC2=NCCc3cn(C)c(c32)C1=O`: the pIC50 in test [1] was under 4.70; in test [2], under 4.70; in test [4], 5.05.
As to `Cn1cc2c3c1C(=O)C(NCCc1c[nH]c4ccccc14)=CC3=NCC2`, the values for the pIC50 in test [1], in test [2] and in test [4] were 5.11, 5.39 and 5.67, respectively. In addition, the result in test [5] and in test [3] was Active.
In turn, `COc1cc2c3c(c[nH]c3c1OC)CCN2C=O` gave a pIC50 in test [4] of under 4.22.
`COc1cccc2c1C(=O)c1c(O)c3c(c(O)c1C2=O)C[C@@](O)(C(=O)CO)C[C@@H]3O[C@H]1C[C@H](N)[C@H](O)[C@H](C)O1` [DOXORUBICIN] showed a negative logarithm of the IC50 (pIC50) in test [4] of 7.55.
For the compound `Cn1cc2c3c1C(=O)C1=C(NCCS1)C3=NCC2`, the pIC50 is 5.57 in test [1], 5.72 in test [2] and 6.02 in test [4]. Besides, the result in test [6] was Active.
For `Cn1cc2c3c1C(=O)C(NCCc1c[nH]c4ccc(F)cc14)=CC3=NCC2`, the pIC50 in test [1] is under 4.70; in test [2], under 4.70; in test [4] it was 5.26.
Turning to `COc1cc2c3c(c1OC)N(C=O)C(OC)C3CCN2C=O` (stereo not drawn), the results for the pIC50 in test [1], in test [2] and in test [4] were under 4.70, under 4.70 and 5.11, respectively.
In test [4], `COc1cc2c3c(cn(C=O)c3c1OC)CCN2C=O` gave a pIC50 of under 4.22.
In turn, `COc1ccc(CCNC2=CC3=NCCc4cn(C)c(c43)C2=O)cc1` had a pIC50 in test [4] of under 4.40.
For the compound `Cn1cc2c3c1C(=O)C(NCCc1c[nH]c4ccc(O)cc14)=CC3=NCC2`, in test [4], the pIC50 was under 4.40.
On to `COc1cc2c3c(cn(C)c3c1OC)CCN2C=O`, for which, in test [4], the pIC50 was under 4.22.
For the compound `COc1ccc2[nH]cc(CCNC3=CC4=NCCc5cn(C)c(c54)C3=O)c2c1`, the pIC50 in test [4] was 5.06.
